According to ChEMBL document CHEMBL1156827, “Benzimidazole derivatives as new serotonin 5-HT6 receptor antagonists. Molecular mechanisms of receptor inactivation” (J Med Chem, 2010):
Calls of active or inactive are those of the source. The calls are words filed in the database; no cut-off is given here.

Tests used:
[1] = biological target: 5-hydroxytryptamine receptor 7 (Homo sapiens, UniProt P34969); experiment: Displacement of [3H]LSD from human 5HT7 receptor expressed in HEK293 cells by liquid scintillation counting; type: cell-based
5-hydroxytryptamine receptor 7, sequence (P34969 whole entry): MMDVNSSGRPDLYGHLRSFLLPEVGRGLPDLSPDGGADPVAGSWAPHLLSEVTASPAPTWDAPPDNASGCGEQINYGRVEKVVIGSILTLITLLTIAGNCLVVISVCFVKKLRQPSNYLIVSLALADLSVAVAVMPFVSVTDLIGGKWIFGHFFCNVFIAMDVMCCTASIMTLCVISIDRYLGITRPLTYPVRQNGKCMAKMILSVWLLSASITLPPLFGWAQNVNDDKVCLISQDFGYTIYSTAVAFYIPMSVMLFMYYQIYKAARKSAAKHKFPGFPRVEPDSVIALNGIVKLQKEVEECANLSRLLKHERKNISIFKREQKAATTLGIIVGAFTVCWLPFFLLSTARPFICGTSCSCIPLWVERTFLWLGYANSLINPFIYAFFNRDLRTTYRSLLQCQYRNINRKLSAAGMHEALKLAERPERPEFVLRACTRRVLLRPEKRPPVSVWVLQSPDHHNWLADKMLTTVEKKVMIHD
How it was run: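 Purchased HEK-293 membranes expressing h5-HT7R were incubated with 3 nM [³H]LSD for 120 min at 27 °C. Buffer: 50 mM Tris-HCl, 10 mM MgSO4, 0.5 mM EDTA, pH 7.4. Nonspecific binding was defined with 25 μM clozapine. Samples were filtered onto 0.3% PEI-soaked filters, washed with ice-cold Tris, and counted by scintillation. Ki was derived from IC50 by Cheng-Prusoff.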

[2] = biological target: T1, 5-hydroxytryptamine receptor 6 (Homo sapiens, UniProt P50406); experiment: Antagonist activity at human 5HT6 receptor expressed in COS7 cells assessed as inhibition of serotonin-induced cAMP accumulation by HTRF assay; type: functional, cell-based, COS-7
T1 sequence (P50406 whole entry): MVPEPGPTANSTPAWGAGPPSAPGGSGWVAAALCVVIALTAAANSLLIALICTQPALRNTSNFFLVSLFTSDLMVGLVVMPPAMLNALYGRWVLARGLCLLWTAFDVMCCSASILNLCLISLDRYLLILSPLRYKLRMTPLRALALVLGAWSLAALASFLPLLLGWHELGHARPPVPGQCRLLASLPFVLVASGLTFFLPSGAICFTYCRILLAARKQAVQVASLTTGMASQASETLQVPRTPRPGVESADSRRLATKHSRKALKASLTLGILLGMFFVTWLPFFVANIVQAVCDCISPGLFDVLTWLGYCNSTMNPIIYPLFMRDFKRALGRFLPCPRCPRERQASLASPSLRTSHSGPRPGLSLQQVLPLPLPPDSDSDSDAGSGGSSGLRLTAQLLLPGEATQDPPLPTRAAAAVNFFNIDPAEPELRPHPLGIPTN
How it was run: (§1)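 COS-7 cells were transfected with wild-type or mutant receptor cDNA and seeded at 100000 cells/well. At 24 h post-transfection, cells were stimulated for 10 min at 37 °C with eight concentrations of test ligand plus 100 μM 5-HT. cAMP was read by HTRF. Three independent experiments in triplicate, mean ± SEM.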

[3] = biological target: T1, 5-hydroxytryptamine receptor 6; experiment: Agonist activity at human 5HT6 receptor expressed in COS7 cells assessed as stimulation of cAMP accumulation by HTRF assay; type: functional, cell-based; details: COS-7
How it was run: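 COS-7 cells transfected with human 5-HT6R cDNA, seeded 100000 cells/well, stimulated 24 h post-transfection for 10 min at 37 °C with each tested compound without 5-HT (agonist mode). cAMP quantified by HTRF; activity expressed as percentage of maximal effect obtained with serotonin alone. Three independent experiments in triplicate.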

[4] = biological target: T1, 5-hydroxytryptamine receptor 6; experiment: Displacement of [3H]LSD from human 5HT6 receptor expressed in HEK293 cells by liquid scintillation counting; type: cell-based
How it was run: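 Buffer: 50 mM Tris-HCl, 10 mM MgCl2, 0.5 mM EDTA, pH 7.4. Nonspecific binding was defined with 500 μM serotonin. Samples were filtered onto 0.5% PEI-soaked filters, washed with ice-cold Tris, and counted by scintillation. Screening was at 10^-6 M; six-point curves were run if displacement exceeded 50%. Ki by Cheng-Prusoff, 2-4 experiments.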

[5] = biological target: 5-hydroxytryptamine receptor 6 (Mus musculus, UniProt Q9R1C8, W283A); experiment: Antagonist activity at mouse 5HT6 receptor W6.48A mutant expressed in COS7 cells assessed as inhibition of serotonin-induced cAMP accumulation by HTRF assay; type: functional, cell-based, COS-7
5-hydroxytryptamine receptor 6 (Mus musculus, UniProt Q9R1C8, W283A), sequence (Q9R1C8 whole entry W283A): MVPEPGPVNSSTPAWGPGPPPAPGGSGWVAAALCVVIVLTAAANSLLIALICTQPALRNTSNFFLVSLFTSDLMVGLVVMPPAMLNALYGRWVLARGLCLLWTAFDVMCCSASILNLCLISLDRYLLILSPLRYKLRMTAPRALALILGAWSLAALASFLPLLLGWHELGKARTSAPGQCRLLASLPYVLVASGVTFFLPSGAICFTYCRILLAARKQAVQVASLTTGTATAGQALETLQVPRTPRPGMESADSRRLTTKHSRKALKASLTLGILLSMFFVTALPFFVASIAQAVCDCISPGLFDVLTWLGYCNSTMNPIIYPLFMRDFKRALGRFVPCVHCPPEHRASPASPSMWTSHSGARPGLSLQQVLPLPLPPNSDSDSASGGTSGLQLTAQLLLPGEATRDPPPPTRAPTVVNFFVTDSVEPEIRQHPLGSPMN
How it was run: as §1, with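 “HTRF. […]” for “HTRF.”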

[6] = biological target: 5-hydroxytryptamine receptor 6 (Mus musculus, UniProt Q9R1C8, F287A); experiment: Antagonist activity at mouse 5HT6 receptor F6.52A mutant expressed in COS7 cells assessed as inhibition of serotonin-induced cAMP accumulation by HTRF assay; type: functional, cell-based, COS-7
5-hydroxytryptamine receptor 6 (Mus musculus, UniProt Q9R1C8, F287A), sequence (Q9R1C8 whole entry F287A): as the sequence (Q9R1C8 whole entry W283A) above, with A283W, F287A counted along it
How it was run: as §1, with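 “HTRF. […]” for “HTRF.”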

[7] = biological target: 5-hydroxytryptamine receptor 6 (Mus musculus, UniProt Q9R1C8, C110A); experiment: Antagonist activity at mouse 5HT6 receptor C3.36A mutant expressed in COS7 cells assessed as inhibition of serotonin-induced cAMP accumulation by HTRF assay; type: functional, cell-based, COS-7; how it was run: as §1
5-hydroxytryptamine receptor 6 (Mus musculus, UniProt Q9R1C8, C110A), sequence (Q9R1C8 whole entry C110A): as the sequence (Q9R1C8 whole entry W283A) above, with C110A, A283W counted along it

[8] = biological target: 5-hydroxytryptamine receptor 6 (Mus musculus, UniProt Q9R1C8); experiment: Antagonist activity at mouse wild type 5HT6 receptor expressed in COS7 cells assessed as inhibition of serotonin-induced cAMP accumulation by HTRF assay; type: functional, cell-based, COS-7; how it was run: as §1
5-hydroxytryptamine receptor 6 (Mus musculus, UniProt Q9R1C8), sequence (Q9R1C8 whole entry): as the sequence (Q9R1C8 whole entry W283A) above, with A283W counted along it

[9] = Antagonist activity at mouse 5HT6 receptor N6.55A mutant expressed in COS7 cells assessed as inhibition of serotonin-induced cAMP accumulation by HTRF assay; type: functional, cell-based; details: cos-7
How it was run: as §1, with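 “HTRF. […]” for “HTRF.”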

Row | Structure (SMILES) | Ki [1] | Ki [4] | other results
1 | c1ccc(Cc2nc3c(N4CCNCC4)cccc3[nH]2)cc1 | > 500 nM | 58 nM | Ki [2]: 31 nM; Activity [3]: inactive
2 | O=C(c1ccccc1)c1nc2c(N3CCNCC3)cccc2[nH]1 | > 500 nM | > 1000 nM | –
3 | c1ccc(Cc2nc3cc(N4CCNCC4)ccc3[nH]2)cc1 | > 500 nM | > 1000 nM | –
4 | CN1CCN(c2ccc3[nH]c(C(=O)c4cccc5ccccc45)nc3c2)CC1 | > 500 nM | > 1000 nM | –
5 | CN1CCN(c2ccc3[nH]c(C(=O)c4ccccc4)nc3c2)CC1 | > 500 nM | > 1000 nM | –
6 | CN1CCN(c2cccc3[nH]c(C(=O)c4ccccc4)nc23)CC1 | > 500 nM | > 1000 nM | –
7 | CN1CCN(c2cccc3[nH]c(Cc4ccccc4)nc23)CC1 | > 500 nM | 66.8 nM | Ki [2]: 16 nM; Activity [3]: inactive
8 | CN1CCN(c2cccc3[nH]cnc23)CC1 | – | > 1000 nM | –
9 | COc1ccc(NS(=O)(=O)c2ccc(I)cc2)cc1N1CCN(C)CC1 | – | – | Ki [5]: 0.32 nM; Ki [6]: 114 nM; Ki [7]: 54 nM; Ki [8]: 0.75 nM; Ki [9]: 27 nM
10 | CN1CCN(c2ccc3[nH]c(C(=O)c4ccc5ccccc5c4)nc3c2)CC1 | > 500 nM | > 1000 nM | –
11 | CN1CCN(c2ccc3[nH]c(Cc4ccccc4)nc3c2)CC1 | > 500 nM | > 1000 nM | –
12 | CN1CCN(c2ccc3[nH]c(Cc4ccc5ccccc5c4)nc3c2)CC1 | > 500 nM | > 1000 nM | –

Second part, led by results:

Row | Ki [1] | Ki [4] | Structure (SMILES) | other results
13 | > 500 nM | 13 nM | O=C(c1nc2c(N3CCNCC3)cccc2[nH]1)c1cccc2ccccc12 | Ki [2]: 15 nM; Activity [3]: inactive
14 | > 500 nM | > 1000 nM | c1ccc2c(Cc3nc4ccc(N5CCNCC5)cc4[nH]3)cccc2c1 | –
15 | > 500 nM | 16 nM | c1ccc2c(Cc3nc4c(N5CCNCC5)cccc4[nH]3)cccc2c1 | Ki [2]: 16 nM; Activity [3]: inactive
16 | > 500 nM | > 1000 nM | CN1CCN(c2ccc3[nH]c(Cc4cccc5ccccc45)nc3c2)CC1 | –
17 | > 500 nM | > 1000 nM | CN1CCN(c2cccc3[nH]c(C(=O)c4ccc5ccccc5c4)nc23)CC1 | –
18 | > 500 nM | > 1000 nM | c1ccc2cc(Cc3nc4ccc(N5CCNCC5)cc4[nH]3)ccc2c1 | –
19 | > 500 nM | 36.2 nM | CN1CCN(c2cccc3[nH]c(Cc4cccc5ccccc45)nc23)CC1 | Ki [2]: 27 nM; Activity [3]: inactive
20 | > 500 nM | > 1000 nM | O=C(c1ccc2ccccc2c1)c1nc2cc(N3CCNCC3)ccc2[nH]1 | –
21 | > 500 nM | – | CN1CCN(c2cccc3[nH]c(C(=O)c4cccc5ccccc45)nc23)CC1 | –
